Measured values taken from ChEMBL document CHEMBL3600323, “Structure-Activity and Structure-Property Relationship and Exploratory in Vivo Evaluation of the Nanomolar Keap1-Nrf2 Protein-Protein Interaction Inhibitor” (J Med Chem, 2015).
pIC50: −log10 of the molar value. ≈ marks a conversion by molar mass, not a printed value. Calls of active or inactive are those of the source. The calls are words filed in the database; no cut-off is given here.

Assays:
Keap1/Nrf2 = Keap1/Nrf2 (Homo sapiens, UniProt Q14145); assay: Inhibition of Keap1 Kelch domain-Nrf2 ETGE (unknown origin) protein-protein interaction incubated for 30 mins by fluorescence polarization competition assay
Keap1/Nrf2, sequence (Q16236 whole entry, the tested form may be a part): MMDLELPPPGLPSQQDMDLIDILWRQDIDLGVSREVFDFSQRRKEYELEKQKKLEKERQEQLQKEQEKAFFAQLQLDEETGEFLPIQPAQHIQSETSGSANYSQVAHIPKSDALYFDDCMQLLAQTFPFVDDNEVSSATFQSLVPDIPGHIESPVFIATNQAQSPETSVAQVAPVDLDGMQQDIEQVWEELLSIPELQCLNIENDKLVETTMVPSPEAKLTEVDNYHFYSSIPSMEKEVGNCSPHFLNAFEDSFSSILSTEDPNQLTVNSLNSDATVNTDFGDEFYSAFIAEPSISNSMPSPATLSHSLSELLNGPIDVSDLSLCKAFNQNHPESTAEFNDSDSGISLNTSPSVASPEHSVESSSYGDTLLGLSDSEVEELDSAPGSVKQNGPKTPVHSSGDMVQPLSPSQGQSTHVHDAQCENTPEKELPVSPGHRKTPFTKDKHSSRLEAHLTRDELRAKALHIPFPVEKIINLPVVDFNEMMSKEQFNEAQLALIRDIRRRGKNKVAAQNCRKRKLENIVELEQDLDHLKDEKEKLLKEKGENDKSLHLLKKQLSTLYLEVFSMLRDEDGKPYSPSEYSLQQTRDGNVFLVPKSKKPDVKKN
Keap1/Nrf2, sequence (Q14145 whole entry, the tested form may be a part): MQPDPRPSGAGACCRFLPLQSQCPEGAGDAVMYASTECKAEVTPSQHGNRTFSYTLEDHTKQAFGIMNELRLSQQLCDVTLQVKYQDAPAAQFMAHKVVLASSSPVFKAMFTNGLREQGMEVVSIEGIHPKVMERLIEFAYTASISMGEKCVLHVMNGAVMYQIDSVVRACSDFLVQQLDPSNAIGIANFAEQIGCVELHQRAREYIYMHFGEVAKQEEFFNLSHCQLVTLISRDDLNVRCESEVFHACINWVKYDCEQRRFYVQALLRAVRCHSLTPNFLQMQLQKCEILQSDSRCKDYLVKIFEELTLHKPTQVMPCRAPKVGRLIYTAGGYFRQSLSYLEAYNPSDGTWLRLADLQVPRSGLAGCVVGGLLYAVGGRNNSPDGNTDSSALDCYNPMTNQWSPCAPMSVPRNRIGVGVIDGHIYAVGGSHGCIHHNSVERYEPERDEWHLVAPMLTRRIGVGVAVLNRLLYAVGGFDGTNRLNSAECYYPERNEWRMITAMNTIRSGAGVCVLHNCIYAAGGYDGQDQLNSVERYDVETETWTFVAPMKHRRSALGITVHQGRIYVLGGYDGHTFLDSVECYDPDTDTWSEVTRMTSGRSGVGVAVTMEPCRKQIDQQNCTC

[1] = Solubility of the compound; type: physicochemical
Summary of the method: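 Intrinsic solubility determined by the pH-metric method, a potentiometric acid−base titration, using the pSOL model.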

[2] = Lipophilicity, log D of the compound; type: physicochemical; conditions: octanol/water
Summary of the method: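 log D at pH 7.4 measured by Avdeef−Bucher potentiometric titration on a Gemini Profiler instrument.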

Mus musculus [3] = assay: Anti-inflammatory in LPS-challenged C57BL/6 mouse model of acute inflammation assessed as reduction in TNFalpha level at 10 mg/kg, ip for 3 days pre-treated for 3 days followed by LPS challenge 24 hrs after last dose and measured 5 hrs post LPS challenge by ELISA method; type: functional, organism-based
Summary of the method: (§1)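 Female C57BL/6 mice (12−16 weeks), randomised, n = 10 per group; single daily IP injection on days −3, −2, −1, then 300 μg LPS IP 24 h after the last dose (day 0). Controls were saline-only and saline plus LPS, with dexamethasone 10 mg/kg/day as positive control. Sera taken 5 h post-LPS; plasma frozen at −20 °C and cytokines read by double-sandwich ELISA; mean ± SEM.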

Mus musculus [4] = assay: Anti-inflammatory in LPS-challenged C57BL/6 mouse model of acute inflammation assessed as reduction in IFNgamma level at 10 mg/kg, ip for 3 days pre-treated for 3 days followed by LPS challenge 24 hrs after last dose and measured 5 hrs post LPS challenge by ELISA method; type: functional, organism-based; summary of the method: as §1
Mus musculus [5] = assay: Anti-inflammatory in LPS-challenged C57BL/6 mouse model of acute inflammation assessed as reduction in IL6 level at 10 mg/kg, ip for 3 days pre-treated for 3 days followed by LPS challenge 24 hrs after last dose and measured 5 hrs post LPS challenge by ELISA method; type: functional, organism-based; summary of the method: as §1
Mus musculus [6] = assay: Anti-inflammatory in LPS-challenged C57BL/6 mouse model of acute inflammation assessed as reduction in IL12 level at 10 mg/kg, ip for 3 days pre-treated for 3 days followed by LPS challenge 24 hrs after last dose and measured 5 hrs post LPS challenge by ELISA method; type: functional, organism-based; summary of the method: as §1
Mus musculus [7] = assay: Anti-inflammatory in LPS-challenged C57BL/6 mouse model of acute inflammation assessed as reduction in IL17 level at 10 mg/kg, ip for 3 days pre-treated for 3 days followed by LPS challenge 24 hrs after last dose and measured 5 hrs post LPS challenge by ELISA method; type: functional, organism-based; summary of the method: as §1
Mus musculus [8] = assay: Toxicity in LPS-challenged C57BL/6 mouse model of acute inflammation at 10 mg/kg, ip for 3 days pre-treated for 3 days followed by LPS challenge 24 hrs after last dose and measured 5 hrs post LPS challenge; type: organism-based; conditions: in vivo
Summary of the method: (§2)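 Female C57BL/6 mice (12−16 weeks), n = 10 per group, dosed IP once daily on days −3 to −1, then challenged with 300 μg LPS IP 24 h after the last dose. Body weight and signs of acute toxicity were monitored during the pretreatment period.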

Mus musculus [9] = assay: Toxicity in LPS-challenged C57BL/6 mouse model of acute inflammation at 80 mg/kg, ip for 3 days pre-treated for 3 days followed by LPS challenge 24 hrs after last dose and measured 5 hrs post LPS challenge; type: organism-based; conditions: in vivo; summary of the method: as §2
Mus musculus [10] = assay: Toxicity in LPS-challenged C57BL/6 mouse model of acute inflammation assessed as changes in body weight at 10 mg/kg, ip for 3 days pre-treated for 3 days followed by LPS challenge 24 hrs after last dose and measured 5 hrs post LPS challenge; type: organism-based; conditions: in vivo; summary of the method: as §2
Mus musculus [11] = assay: Toxicity in LPS-challenged C57BL/6 mouse model of acute inflammation assessed as changes in body weight at 80 mg/kg, ip for 3 days pre-treated for 3 days followed by LPS challenge 24 hrs after last dose and measured 5 hrs post LPS challenge; type: organism-based; conditions: in vivo; summary of the method: as §2

| Compound | pIC50 (Keap1/Nrf2) | solubility ([1]; read-out: solubility) [µg/mL] | logD [2] | also measured |
| --- | --- | --- | --- | --- |
| COc1cccc(S(=O)(=O)N(CC(=O)O)c2ccc(N(CC(=O)O)S(=O)(=O)c3cccc(OC)c3)c3ccccc23)c1 | 7.18 | 16 (≈ 26 µM) | 0.89 |  |
| COc1ccc(S(=O)(=O)N(CC(=O)O)c2cccc3c(N(CC(=O)O)S(=O)(=O)c4ccc(OC)cc4)cccc23)cc1 | 5.73 |  |  |  |
| C[C@@H]1C[C@H]2[C@@H]3CCC4=CC(=O)C=C[C@]4(C)[C@@]3(F)[C@@H](O)C[C@]2(C)[C@@]1(O)C(=O)CO |  |  |  | inhibition (Mus musculus [3]): Active; inhibition (Mus musculus [4]): Active; inhibition (Mus musculus [5]): Active; inhibition (Mus musculus [6]): Active; inhibition (Mus musculus [7]): Active |
| O=C(O)CN(c1ccc(N(CC(=O)O)S(=O)(=O)c2ccc(OC(F)(F)F)cc2)c2ccccc12)S(=O)(=O)c1ccc(OC(F)(F)F)cc1 | 6.75 | 12.3 (≈ 17 µM) | 0.93 |  |
| O=C(O)CN(c1ccc(N(CC(=O)O)S(=O)(=O)c2ccc(Cl)cc2)c2ccccc12)S(=O)(=O)c1ccc(Cl)cc1 | 7.37 | 1200 (≈ 1920 µM) | 2.11 |  |
| O=C(O)CN(c1ccc(N(CC(=O)O)S(=O)(=O)c2ccc(F)cc2)c2ccccc12)S(=O)(=O)c1ccc(F)cc1 | 7.27 | 3800 (≈ 6430 µM) | 1.16 |  |
| N#Cc1ccc(S(=O)(=O)N(CC(=O)O)c2ccc(N(CC(=O)O)S(=O)(=O)c3ccc(C#N)cc3)c3ccccc23)cc1 | 6.93 | 1100 (≈ 1820 µM) | 0.65 |  |
| O=C(O)CN(c1ccc(N(CC(=O)O)S(=O)(=O)c2ccc(Br)cc2)c2ccccc12)S(=O)(=O)c1ccc(Br)cc1 | 7.44 | 5.7 (≈ 8 µM) | 4.29 |  |
| Cc1ccc(S(=O)(=O)N(CC(=O)O)c2ccc(N(CC(=O)O)S(=O)(=O)c3ccc(C)cc3)cc2)cc1 | 6.02 |  |  |  |
| CCCCc1ccc(S(=O)(=O)N(CC(=O)O)c2ccc(N(CC(=O)O)S(=O)(=O)c3ccc(CCCC)cc3)c3ccccc23)cc1 | 7.37 |  | 1.89 | solubility [1]: 0.006 µg/mL (≈ 0.009 µM) |
| COc1ccc(S(=O)(=O)N(CC(=O)O)c2ccc(N(CC(=O)O)S(=O)(=O)c3ccc(OC)cc3)c(C)c2)cc1 | 5.78 |  |  |  |
| COc1ccc(S(=O)(=O)N(CC(=O)O)c2ccc(N(CC(=O)O)S(=O)(=O)c3ccc(OC)cc3)cc2)cc1 | 5.84 |  |  |  |
| O=C(O)CN(c1ccc(N(CC(=O)O)S(=O)(=O)c2ccc(C(F)(F)F)cc2)c2ccccc12)S(=O)(=O)c1ccc(C(F)(F)F)cc1 | 6.91 | 12.3 (≈ 17.8 µM) | 2.81 |  |
| Cc1cc(C)c(S(=O)(=O)N(CC(=O)O)c2ccc(N(CC(=O)O)S(=O)(=O)c3c(C)cc(C)cc3C)c3ccccc23)c(C)c1 | 6.01 | 20 (≈ 31.3 µM) | 3.44 |  |
| O=C(O)CN(c1ccc(N(CC(=O)O)S(=O)(=O)c2cccc3ccccc23)c2ccccc12)S(=O)(=O)c1cccc2ccccc12 | 7.32 | 5 (≈ 7.64 µM) | 3.9 |  |
| O=C(O)CN(c1ccc(N(CC(=O)O)S(=O)(=O)c2ccccc2)c2ccccc12)S(=O)(=O)c1ccccc1 | 7.46 | 183 (≈ 330 µM) | 0.45 |  |
| COc1ccc(S(=O)(=O)N(CC(=O)O)c2cc(C)c(N(CC(=O)O)S(=O)(=O)c3ccc(OC)cc3)cc2C)cc1 | 4.99 |  |  |  |
| COc1ccc(S(=O)(=O)N(CC(=O)O)c2ccc(N(CC(=O)O)S(=O)(=O)c3ccc(OC)cc3)c(OC)c2)cc1 | 6.22 |  |  |  |
| CC(=O)Nc1ccc(S(=O)(=O)N(CC(=O)O)c2ccc(N(CC(=O)O)S(=O)(=O)c3ccc(NC(C)=O)cc3)c3ccccc23)cc1 |  | 5000 (≈ 7480 µM) | 1.02 | Activity (Mus musculus [8]): Non-toxic; Activity (Mus musculus [9]): Non-toxic; Activity (Mus musculus [10]): Non-toxic; Activity (Mus musculus [11]): Non-toxic |
| COc1ccc(S(=O)(=O)N(CC(=O)O)c2ccc(N(CC(=O)O)S(=O)(=O)c3ccc(OC)cc3)c3ccccc23)cc1 |  | 388 (≈ 631 µM) |  |  |
| CC(C)(C)c1ccc(S(=O)(=O)N(CC(=O)O)c2ccc(N(CC(=O)O)S(=O)(=O)c3ccc(C(C)(C)C)cc3)c3ccccc23)cc1 | 7.30 | 1.6 (≈ 2.4 µM) | 5.2 |  |
| Cc1ccc(S(=O)(=O)N(CC(=O)O)c2ccc(N(CC(=O)O)S(=O)(=O)c3ccc(C)cc3)c3ccccc23)cc1 | 7.74 | 248 (≈ 426 µM) | 0.93 |  |
